Source: ChEMBL document CHEMBL1126008, “Decorporation of aged americium deposits by oral administration of lipophilic polyamino carboxylic acids” (1992)

Columns and labels:
Rattus norvegicus [1] = assay: Reduction in liver 241Am after daily feeding of 200 uM of the compound/kg of body weight to rats for 10 days; assay type: functional
Procedure, shortened: (§1)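 Sprague-Dawley rats aged 60 days, nine per group. ²⁴¹Am in citrate buffer pH 3.5 given as a single jugular iv injection. From one week later, compound given at 50 μmol/rat (about 200 μmol/kg) in a daily 25 g chow ration for 10 days; untreated controls. Tissues counted for ²⁴¹Am at necropsy. Reduction = […]. p values given.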

Rattus norvegicus [2] = assay: Reduction in carcass 241Am after daily feeding of 200 uM of the compound/kg of body weight to rats for 10 days; assay type: functional; procedure, shortened: as §1
Rattus norvegicus [3] = assay: Reduction in whole body 241Am after daily feeding of 200 uM of the compound/kg of body weight to rats for 10 days; assay type: functional; procedure, shortened: as §1
Rattus norvegicus [4] = assay: Reduction in one kidney 241AM after daily feeding of 200 uM of the compound/kg of body weight to rats for 10 days; assay type: functional; procedure, shortened: as §1
Rattus norvegicus [5] = assay: Reduction in both femora 241Am after daily feeding of 200 uM of the compound/kg of body weight to rats for 10 days; assay type: functional; procedure, shortened: as §1
Rattus norvegicus [6] = assay: Weight gain after daily feeding of 200 uM of the compound/kg of body weight to rats for 10 days; assay type: functional
Procedure, shortened: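 Sprague-Dawley rats aged 60 days, nine per group, given ²⁴¹Am iv (jugular, citrate pH 3.5) one week before feeding began. Compound given at 50 μmol/rat (about 200 μmol/kg) daily in 25 g chow for 10 days; untreated controls. Weight gain over the feeding period reported as mean ± deviation.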

Canis familiaris = assay: In vitro elimination of Pu (given as citrate) from in vivo tagged canine liver cytosol after administration of the compound; value expressed as following filtrate to residue activity; assay type: functional, Canis lupus familiaris
Procedure, shortened: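 Liver homogenate in 0.25 M sucrose from a dog injected with Pu-citrate 7 days before sacrifice. Spun 20 min at 40000g to give cytosol, which was dialyzed against 50 mM TRIS-HCl. Cytosol mixed 1:1 with 4 mM compound (stock) in 0.1 M TRIS-HCl, pH 7.5, 270–300 mOsm. Incubated 2 h at 40 °C, then pressure-filtered through a 10000 Da cutoff. Read-out: Pu filtrate/residue ratio; control had no compound.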

Rattus norvegicus [7] = species on record: Rattus norvegicus; assay: Percent retention in rat gut section was measured in situ using intestinal tied-loop technique; assay type: functional, organism-based
Rattus norvegicus [8] = species on record: Rattus norvegicus; assay: Percent retention in rat visera was measured in situ using intestinal tied-loop technique; assay type: functional, organism-based
Rattus norvegicus [9] = species on record: Rattus norvegicus; assay: Percent retention in rat lumen was measured in situ using intestinal tied-loop technique; assay type: functional, organism-based
Rattus norvegicus [10] = species on record: Rattus norvegicus; assay: Percent retention in rat carcass was measured in situ using intestinal tied-loop technique; assay type: functional, organism-based
Rattus norvegicus [11] = species on record: Rattus norvegicus; assay: Percent retention in rat liver was measured in situ using intestinal tied-loop technique; assay type: functional, organism-based

SMILES: CCCCCCCCCCCCCCCCCCCCCCN(CCN(CCN(CCN(CC(=O)O)CC(=O)O)CC(=O)O)CC(=O)O)CC(=O)O
- Reduction (Rattus norvegicus [1]): 89%
- Reduction (Rattus norvegicus [2]): 37%
- Reduction (Rattus norvegicus [3]): 44%
- Reduction (Rattus norvegicus [4]): 26%
- Reduction (Rattus norvegicus [5]): 32%
- Weight (Rattus norvegicus [6]): 70.2 g

SMILES: CCCCCCCCN(CCN(CCN(CCN(CC(=O)O)CC(=O)O)CC(=O)O)CC(=O)O)CC(=O)O
- Activity (Canis familiaris): 0.16

SMILES: CCCCCCCCCCCCN(CCN(CCN(CCN(CC(=O)O)CC(=O)O)CC(=O)O)CC(=O)O)CC(=O)O
- Retention (Rattus norvegicus [7]): 73%
- Reduction (Rattus norvegicus [1]): 71%
- Retention (Rattus norvegicus [8]): 4%
- Reduction (Rattus norvegicus [2]): 20%
- Retention (Rattus norvegicus [9]): 73%
- Retention (Rattus norvegicus [10]): 20%
- Activity (Canis familiaris): 0.26
- Reduction (Rattus norvegicus [3]): 29%
- Reduction (Rattus norvegicus [4]): 23%
- Reduction (Rattus norvegicus [5]): 17%
- Retention (Rattus norvegicus [11]): 3%
- Weight (Rattus norvegicus [6]): 55.7 g
